Measured values reported in ChEMBL document CHEMBL4017511, “Discovery of Fragment-Derived Small Molecules for in Vivo Inhibition of Ketohexokinase (KHK)” (J Med Chem, 2017).
Converted amounts (≈) assume the structure as drawn. Each block holds one compound with its values, some of them ahead of it. The source made the active and inactive calls. The rule behind the calls is not given here.

What was measured:
[1] = Apparent clearance in human liver microsomes; assay type: ADME, microsome; conditions: read-out: CLH(app)
[2] = Octanol/water partition coefficient, log D of the compound at pH 7.4 by shake-flask method; assay type: physicochemical
In short: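 LogD measured by shake-flask octanol:water partition at pH 7.4.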

Ketohexokinase [3] = target: T1, Ketohexokinase (Homo sapiens, UniProt P50053); test: Inhibition of recombinant human N-terminal His-tagged KHK expressed in Escherichia coli BL21(DE3) using fructose as substrate incubated for 30 mins followed by ATP addition measured for 30 mins by pyruvate kinase-lactate dehydrogenase coupled enzyme assay
T1 sequence (P50053 whole entry): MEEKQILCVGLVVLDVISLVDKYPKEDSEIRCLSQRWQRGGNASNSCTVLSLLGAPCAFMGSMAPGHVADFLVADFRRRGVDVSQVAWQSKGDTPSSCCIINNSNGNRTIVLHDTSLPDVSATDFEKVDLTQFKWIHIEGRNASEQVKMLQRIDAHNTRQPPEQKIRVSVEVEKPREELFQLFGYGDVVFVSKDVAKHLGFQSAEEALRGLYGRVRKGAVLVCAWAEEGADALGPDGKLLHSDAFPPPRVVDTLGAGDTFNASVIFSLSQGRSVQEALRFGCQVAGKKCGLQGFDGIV
In short: (§1)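 Thrombin-cleaved (His-tag removed) human or rat KHK at 10 nM, preincubated 30 min at room temperature with compound (11-point series, 2.5% DMSO). Started with 0.2 mM ATP; NADH A340 read kinetically for 30 min. IC50 from nonlinear fit of percent inhibition; mean of replicates.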

[4] = target: T2, Ketohexokinase (Homo sapiens) (UniProt P50053); test: Inhibition of recombinant full length human His-tagged KHK expressed in Escherichia coli BL21(DE3) using at 240 uM by 1D NMR-STD spectroscopic method
T2 sequence (whole entry): T1 sequence (P50053 whole entry)
In short: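 Full-length His-tagged human KHK (tag retained) at 5 μM in 50 mM Tris-d, 100 mM NaCl, 2 mM TCEP-d, 5% glycerol-d, pH 7.5, 298 K. AMP-PMP at 240 μM served as positive control. Saturation-transfer difference NMR used 512 scans and 3 s Gaussian on/off-resonance saturation. Binding was called from positive difference signals, with ligands assigned against each fragment's 1D 1H reference spectrum.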

Ketohexokinase [5] = target: T1, Ketohexokinase; test: Binding affinity to full length recombinant human biotin-labeled KHK by SPR assay
In short: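 Full-length biotinylated KHK captured on a streptavidin sensor (7000-8000 RU). Run buffer was 50 mM HEPES pH 7.4, 150 mM NaCl, 0.01% P20, 500 µM TCEP, 3% DMSO at 25 °C. Eleven 2-fold concentrations from 300 µM top, stop-flow with 60 s association and ≥120 s dissociation. Data double-referenced and DMSO-corrected; KD by steady-state affinity fit, n=1.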

[6] = Apparent permeability in RRCK cells by LC-MS/MS analysis; assay type: ADME, cell-based, Canis lupus familiaris, MDCKII-LE; conditions: dog, MDCK
Ketohexokinase [7] = target: T3, Ketohexokinase (Rattus norvegicus, UniProt Q02974); test: Inhibition of recombinant rat N-terminal His-tagged KHK expressed in Escherichia coli BL21(DE3) using fructose as substrate incubated for 30 mins followed by ATP addition measured for 30 mins by pyruvate kinase-lactate dehydrogenase coupled enzyme assay; in short: as §1
T3 sequence (Q02974 whole entry): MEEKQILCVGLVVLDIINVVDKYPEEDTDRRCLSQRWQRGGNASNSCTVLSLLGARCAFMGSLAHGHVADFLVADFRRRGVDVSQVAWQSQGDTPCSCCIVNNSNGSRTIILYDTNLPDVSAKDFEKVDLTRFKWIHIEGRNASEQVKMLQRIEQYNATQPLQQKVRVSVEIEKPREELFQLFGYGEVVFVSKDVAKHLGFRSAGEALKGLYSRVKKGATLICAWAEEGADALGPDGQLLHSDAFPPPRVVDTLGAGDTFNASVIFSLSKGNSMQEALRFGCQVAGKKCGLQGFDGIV

Rattus norvegicus [8] = test: Unbound Cmax in rat at 300 mg/kg, po; assay type: ADME, organism-based; conditions: in vivo
In short: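 Rats given 300 mg/kg orally in 0.25% HPC-SL/0.05% DOSS vehicle. Free plasma concentrations determined; mean ± SD, n = 3 per data point.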

[9] = Fraction unbound in human plasma at 10 uM measured at 2 to 24 hrs by equilibrium dialysis method; assay type: ADME, cell-free
[10] = Thermodynamic solubility of compound at pH 7.4; assay type: physicochemical; conditions: buffer, read-out: Therm_solubility
In short: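 Thermodynamic solubility determined at pH 7.4.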

[11] = target: Voltage-gated inwardly rectifying potassium channel KCNH2 (Homo sapiens, UniProt Q12809); test: Inhibition of human ERG
Rattus norvegicus [12] = test: Oral bioavailability in rat at 5 mg/kg; assay type: ADME, organism-based; conditions: in vivo
[13] = Cmax in rat at 5 mg/kg; assay type: ADME, organism-based; design: dose 5 mg/kg; conditions: in vivo
Salmonella typhimurium = test: Genotoxicity in Salmonella typhimurium by Ames test; assay type: toxicity; conditions: salmonella enterica subsp. enterica serovar typhimurium
HepG2 = test: Cytotoxicity against human HepG2 cells up to 300 uM after 72 hrs; assay type: cell-based; conditions: hepg2, 72 h
In short: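 HepG2 cells incubated with compound at concentrations up to 300 µM for 72 hours to assess toxicity.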

Cytochrome P450 2D6 = Cytochrome P450 2D6 (Homo sapiens, UniProt P10635); test: Inhibition of human CYP2D6 at 3 uM; assay type: ADME
Rattus norvegicus [14] = test: In vivo inhibition of KHK-C in po dosed Sprague-Dawley rat assessed as decrease in F1P levels in liver administered for 1 hr followed by bolus fructose administration measured 2 mins after iv infusion by LC/MS analysis; assay type: functional
In short: (§2)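 Male Sprague Dawley rats (~200 g, jugular-cannulated) were fasted 16 h and given oral compound as a 0.5% methylcellulose nano-milled suspension. After 1 h they received an i.v. fructose bolus of 500 mg/kg over 20 s, and were decapitated 2 min later. Liver and kidney F1P was quantified by ion-exchange LC/MS/MS against a 13C-xylitol internal standard. ED50 from a four-parameter fit; n = 7-8.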

Cytochrome P450 2C9 = Cytochrome P450 2C9 (Homo sapiens, UniProt P11712); test: Inhibition of human CYP2C9 at 3 uM; assay type: ADME
Cytochrome P450 2C8 = target: T4, Cytochrome P450 2C8 (Homo sapiens, UniProt P10632); test: Inhibition of human CYP2C8 at 3 uM; assay type: ADME
T4 sequence (P10632 whole entry): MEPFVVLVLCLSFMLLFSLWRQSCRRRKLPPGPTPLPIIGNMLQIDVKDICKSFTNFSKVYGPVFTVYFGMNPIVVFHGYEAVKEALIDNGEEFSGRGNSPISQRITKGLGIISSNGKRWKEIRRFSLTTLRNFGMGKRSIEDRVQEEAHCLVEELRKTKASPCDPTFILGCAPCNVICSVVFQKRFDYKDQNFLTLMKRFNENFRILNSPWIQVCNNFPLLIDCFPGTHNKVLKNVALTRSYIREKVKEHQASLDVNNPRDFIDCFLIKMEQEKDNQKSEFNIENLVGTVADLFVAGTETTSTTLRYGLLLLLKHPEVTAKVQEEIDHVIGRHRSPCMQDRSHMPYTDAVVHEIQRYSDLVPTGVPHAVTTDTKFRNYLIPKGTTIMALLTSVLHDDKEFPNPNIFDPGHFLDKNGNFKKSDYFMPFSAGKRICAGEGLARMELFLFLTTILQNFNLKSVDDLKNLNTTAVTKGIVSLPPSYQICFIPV

Cytochrome P450 1A2 = target: T5, Cytochrome P450 1A2 (Homo sapiens, UniProt P05177); test: Inhibition of human CYP1A2 at 3 uM; assay type: ADME
T5 sequence (P05177 whole entry): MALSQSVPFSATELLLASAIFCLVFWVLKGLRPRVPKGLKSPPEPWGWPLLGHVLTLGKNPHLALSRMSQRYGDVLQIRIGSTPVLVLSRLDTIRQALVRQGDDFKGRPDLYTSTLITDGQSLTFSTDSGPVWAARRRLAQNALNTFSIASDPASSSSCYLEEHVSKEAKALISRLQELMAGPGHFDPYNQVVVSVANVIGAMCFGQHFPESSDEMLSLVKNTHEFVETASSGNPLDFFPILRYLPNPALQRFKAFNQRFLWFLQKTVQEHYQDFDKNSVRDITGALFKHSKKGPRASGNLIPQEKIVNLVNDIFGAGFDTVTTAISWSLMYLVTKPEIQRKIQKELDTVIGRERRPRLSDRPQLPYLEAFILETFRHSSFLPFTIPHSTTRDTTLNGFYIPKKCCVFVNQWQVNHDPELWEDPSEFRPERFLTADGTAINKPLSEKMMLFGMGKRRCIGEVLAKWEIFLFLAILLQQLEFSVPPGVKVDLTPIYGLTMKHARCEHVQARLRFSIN

Cytochrome P450 3A4 = Cytochrome P450 3A4 (Homo sapiens, UniProt P08684); test: Inhibition of human CYP3A4 at 3 uM; assay type: ADME
[15] = Half life in rat at 1 mg/kg, iv; assay type: ADME, organism-based; conditions: in vivo
In short: (§3)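 Rat PK following a 1 mg/kg intravenous dose; systemic clearance, volume of distribution and effective half-life derived from plasma exposure.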

Rattus norvegicus [16] = test: In vivo inhibition of KHK-C in po dosed Sprague-Dawley rat assessed as decrease in F1P levels in kidney administered for 1 hr followed by bolus fructose administration measured 2 mins after iv infusion by LC/MS analysis; assay type: functional; in short: as §2
Ketohexokinase [17] = target: T1, Ketohexokinase
Rattus norvegicus [18] = test: AUClast in rat at 5 mg/kg, po; assay type: ADME, organism-based; design: dose 5 mg/kg, route oral, time 0 - last; conditions: in vivo
[19] = Apparent clearance in rat liver microsomes; assay type: ADME, microsome; conditions: read-out: CLH(app)
Cytochrome P450 2C19 = Cytochrome P450 2C19 (Homo sapiens, UniProt P33261); test: Inhibition of human CYP2C19 at 3 uM; assay type: ADME
Rattus norvegicus [20] = test: Time required for plasma concentration to reach above in vitro rat KHK IC50 in rat at 150 mg/kg, po
In short: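 Rats dosed orally at 150 mg/kg as a nanocrystal suspension (1% polyvinylpyrrolidone / 0.025% sodium lauryl sulfate / 1% pluronic).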

Rattus norvegicus [21] = test: In vivo inhibition of fructose metabolism in po dosed Sprague-Dawley rat assessed as increase in plasma fructose level administered for 1 hr followed by oral bolus fructose administration measured after 2 mins by LC/MS analysis; assay type: functional, organism-based
In short: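 Fasted (16 h) non-cannulated male Sprague Dawley rats were dosed orally with compound in a 0.5% methylcellulose nano-milled suspension. One hour later they received 2 g/kg oral fructose. Tail-vein K2EDTA plasma was methanol-extracted with 13C6-fructose internal standard and analysed by HILIC LC-MS/MS; n = 6-8.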

[22] = Volume of distribution in rat at 1 mg/kg, iv; assay type: ADME, organism-based; conditions: in vivo; in short: as §3
Ketohexokinase [23] = target: T1, Ketohexokinase; remark: listed apart in the source
[24] = Rattus norvegicus, Sprague-Dawley

Chain of Cytochrome P450 2C9 (P11712 whole entry): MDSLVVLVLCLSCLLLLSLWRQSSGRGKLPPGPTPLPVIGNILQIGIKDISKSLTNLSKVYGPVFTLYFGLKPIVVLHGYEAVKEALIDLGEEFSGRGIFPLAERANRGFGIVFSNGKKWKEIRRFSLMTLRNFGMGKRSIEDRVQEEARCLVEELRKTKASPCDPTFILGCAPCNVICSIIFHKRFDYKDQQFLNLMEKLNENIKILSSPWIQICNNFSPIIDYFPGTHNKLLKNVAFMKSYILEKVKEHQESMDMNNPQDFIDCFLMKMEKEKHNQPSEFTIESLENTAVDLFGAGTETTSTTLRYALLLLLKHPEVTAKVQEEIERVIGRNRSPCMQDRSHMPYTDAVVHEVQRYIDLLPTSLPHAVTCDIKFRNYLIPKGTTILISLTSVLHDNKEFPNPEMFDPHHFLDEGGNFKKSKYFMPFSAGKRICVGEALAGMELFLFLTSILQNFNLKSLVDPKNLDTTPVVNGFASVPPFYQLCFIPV
Chain of Voltage-gated inwardly rectifying potassium channel KCNH2 (Q12809 whole entry): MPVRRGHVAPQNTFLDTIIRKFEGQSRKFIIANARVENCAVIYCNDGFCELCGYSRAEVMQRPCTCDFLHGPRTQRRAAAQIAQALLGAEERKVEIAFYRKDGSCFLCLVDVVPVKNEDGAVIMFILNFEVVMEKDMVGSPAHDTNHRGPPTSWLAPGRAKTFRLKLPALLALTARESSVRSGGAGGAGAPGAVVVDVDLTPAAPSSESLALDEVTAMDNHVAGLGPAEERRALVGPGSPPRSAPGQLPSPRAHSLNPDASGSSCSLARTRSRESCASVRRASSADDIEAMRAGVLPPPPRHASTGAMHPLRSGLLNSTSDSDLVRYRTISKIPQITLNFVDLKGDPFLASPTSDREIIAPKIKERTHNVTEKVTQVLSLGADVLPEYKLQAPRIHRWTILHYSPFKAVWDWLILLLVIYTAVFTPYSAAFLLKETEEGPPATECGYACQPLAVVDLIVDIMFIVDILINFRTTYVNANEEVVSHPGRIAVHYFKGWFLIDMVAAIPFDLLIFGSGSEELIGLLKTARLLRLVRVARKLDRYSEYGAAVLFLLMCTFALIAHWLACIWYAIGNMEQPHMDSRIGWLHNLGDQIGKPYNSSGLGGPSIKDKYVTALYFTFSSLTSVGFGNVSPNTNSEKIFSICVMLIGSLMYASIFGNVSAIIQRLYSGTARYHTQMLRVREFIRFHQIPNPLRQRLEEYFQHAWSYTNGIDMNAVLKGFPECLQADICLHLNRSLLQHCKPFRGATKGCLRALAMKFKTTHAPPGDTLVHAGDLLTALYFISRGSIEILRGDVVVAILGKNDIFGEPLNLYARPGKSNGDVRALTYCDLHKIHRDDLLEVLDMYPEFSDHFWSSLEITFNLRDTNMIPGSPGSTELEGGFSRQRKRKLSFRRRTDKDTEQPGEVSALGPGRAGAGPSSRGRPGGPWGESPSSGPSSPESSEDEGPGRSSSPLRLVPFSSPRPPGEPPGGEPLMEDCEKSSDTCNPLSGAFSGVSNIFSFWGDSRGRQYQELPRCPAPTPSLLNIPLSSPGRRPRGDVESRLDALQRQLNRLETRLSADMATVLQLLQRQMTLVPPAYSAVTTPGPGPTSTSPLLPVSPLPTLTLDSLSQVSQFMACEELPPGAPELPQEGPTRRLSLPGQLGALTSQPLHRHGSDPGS
Chain of Cytochrome P450 2C19 (P33261 whole entry): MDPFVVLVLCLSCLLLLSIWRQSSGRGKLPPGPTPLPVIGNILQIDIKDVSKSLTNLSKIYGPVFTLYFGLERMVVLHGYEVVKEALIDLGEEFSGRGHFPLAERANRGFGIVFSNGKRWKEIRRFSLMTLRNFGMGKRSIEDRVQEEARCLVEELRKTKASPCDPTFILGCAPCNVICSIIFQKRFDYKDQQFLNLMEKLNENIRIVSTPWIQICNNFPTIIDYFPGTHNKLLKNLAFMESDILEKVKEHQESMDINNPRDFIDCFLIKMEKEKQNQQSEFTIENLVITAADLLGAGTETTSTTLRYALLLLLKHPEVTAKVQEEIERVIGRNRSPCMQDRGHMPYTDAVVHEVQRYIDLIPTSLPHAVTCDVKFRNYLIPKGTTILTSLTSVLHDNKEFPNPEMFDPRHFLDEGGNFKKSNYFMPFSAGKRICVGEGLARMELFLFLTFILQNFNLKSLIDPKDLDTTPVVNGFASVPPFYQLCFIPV
Chain of Cytochrome P450 2D6 (P10635 whole entry, the tested form may be a part): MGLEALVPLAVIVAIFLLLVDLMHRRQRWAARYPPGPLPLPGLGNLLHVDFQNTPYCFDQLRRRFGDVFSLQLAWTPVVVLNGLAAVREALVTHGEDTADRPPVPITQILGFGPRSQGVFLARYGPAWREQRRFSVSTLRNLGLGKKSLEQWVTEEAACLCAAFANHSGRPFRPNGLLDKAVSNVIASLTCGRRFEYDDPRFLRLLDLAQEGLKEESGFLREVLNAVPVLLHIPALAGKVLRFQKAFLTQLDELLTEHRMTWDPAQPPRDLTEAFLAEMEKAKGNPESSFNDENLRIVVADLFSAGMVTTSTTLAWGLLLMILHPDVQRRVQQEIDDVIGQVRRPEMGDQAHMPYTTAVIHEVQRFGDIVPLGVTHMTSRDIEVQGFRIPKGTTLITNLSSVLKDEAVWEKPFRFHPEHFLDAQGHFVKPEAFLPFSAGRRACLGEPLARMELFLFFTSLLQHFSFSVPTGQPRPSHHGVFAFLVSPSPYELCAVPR
Chain of Cytochrome P450 3A4 (P08684 whole entry): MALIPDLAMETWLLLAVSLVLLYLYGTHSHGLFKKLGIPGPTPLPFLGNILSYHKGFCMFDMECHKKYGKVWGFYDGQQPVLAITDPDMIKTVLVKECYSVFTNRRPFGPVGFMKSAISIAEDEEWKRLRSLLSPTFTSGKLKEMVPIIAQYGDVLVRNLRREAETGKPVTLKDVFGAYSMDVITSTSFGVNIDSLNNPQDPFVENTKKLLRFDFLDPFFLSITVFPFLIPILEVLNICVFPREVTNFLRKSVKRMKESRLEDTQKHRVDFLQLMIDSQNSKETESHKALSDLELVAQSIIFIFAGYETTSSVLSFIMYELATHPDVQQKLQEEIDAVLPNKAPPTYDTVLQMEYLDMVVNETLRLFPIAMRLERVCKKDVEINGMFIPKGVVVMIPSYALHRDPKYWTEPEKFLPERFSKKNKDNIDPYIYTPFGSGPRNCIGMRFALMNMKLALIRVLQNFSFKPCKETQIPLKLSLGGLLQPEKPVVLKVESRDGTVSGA

- microsomal CLint [1]: 14 µL/min/mg
- logD [2]: 2.2
- IC50 (Ketohexokinase [3]; read-out: IC50): 1.03 µM
Structure (SMILES): C[C@]1(O)CCN(c2nc(N3CCN(CCO)CC3)cc(C(F)(F)F)c2C#N)C1

- inhibition [4]: Active
- IC50 (Ketohexokinase [3]; read-out: IC50): 118 µM
- IC50 (Ketohexokinase [3]; read-out: pIC50 (converted)): 120 µM
- Kd (Ketohexokinase [5]): 20 µM
Structure (SMILES): Cc1c[nH]c2ncnc(N3CCC[C@@H](CO)C3)c12

- microsomal CLint [1]: < 8 µL/min/mg
- logD [2]: 2.2
- Papp [6]: 14 ×10⁻⁶ cm/s
- IC50 (Ketohexokinase [7]; read-out: IC50): 640 nM
- IC50 (Ketohexokinase [3]; read-out: IC50): 0.67 µM
- fCmax (Rattus norvegicus [8]): 1.3 µM
- fraction unbound at 10 µM [9]: 0.032
- solubility thermodynamic [10]: 147 µM (≈ 45.6 µg/mL)
Structure (SMILES): C[C@]1(O)CCN(c2c(C#N)c(C(F)(F)F)nc3cc[nH]c23)C1

- IC50 (Ketohexokinase [3]; read-out: IC50): 16.8 µM
Structure (SMILES): N#Cc1c(C(F)(F)F)cc(N2CCN(CCO)CC2)nc1N1CCCC(CO)C1 (stereo not drawn)

- microsomal CLint [1]: < 8 µL/min/mg
- F (Rattus norvegicus [12]): 45%
- Cmax [13]: 2940 ng/mL
- logD [2]: 2.2
- inhibition (INH) (Cytochrome P450 2D6): Not Active
- Papp [6]: 3.5 ×10⁻⁶ cm/s
- inhibition (INH) (Cytochrome P450 2C9): Not Active
- IC50 (Ketohexokinase [7]; read-out: IC50): 340 nM
- IC50 (Ketohexokinase [7]; read-out: pIC50 (converted)): 501 nM
- inhibition (INH) (Cytochrome P450 2C8): Not Active
- inhibition (INH) (Cytochrome P450 1A2): Not Active
- inhibition (INH) (Cytochrome P450 3A4): Not Active
- half-life [15]: 72 min
- IC50 (Ketohexokinase [17]): 390 nM
- AUClast (Rattus norvegicus [18]): 14.5 µg·h/mL
- microsomal CLint [19]: < 8 µL/min/mg
- inhibition (INH) (Cytochrome P450 2C19): Not Active
- Vd [22]: 1.38 L/kg
- IC50 (Ketohexokinase [23]): 316 nM
- fraction unbound at 10 µM [9]: 0.13
- solubility thermodynamic [10]: 503 µM (≈ 187 µg/mL)
Structure (SMILES): C[C@]1(O)CCN(c2nc(N3C[C@H](O)[C@@H](O)C3)cc(C(F)(F)F)c2C#N)C1
- inhibition (INH) [11]: Not Active
- Activity (Salmonella typhimurium): Non-Toxic
- Activity (HepG2): Non-Toxic
- inhibition (Rattus norvegicus [14]): Dose-dependent effect
- pED50 (Rattus norvegicus [14]): 1.48
- ED50 (Rattus norvegicus [14]; [24]): 30 mg/kg
- inhibition (Rattus norvegicus [16]): Dose-dependent effect
- pED50 (Rattus norvegicus [16]): 1.2
- ED50 (Rattus norvegicus [16]; [24]): 15.7 mg/kg
- Time (Rattus norvegicus [20]): 14 h
- inhibition (Rattus norvegicus [21]): Dose-dependent effect
